Hits are enriched below; roughly 0.63% of the tested compounds scored in any of these assays.
IDE inh – cellular human IDE inhibition; P14735; HEK cells, FAbetaB cleavage, fluorescence polarization; inhibition, % at 5.59 µM; hit rate 0.41% among 320,000;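 active = percent inhibition above the average of all tested compounds plus 3 SD, set per screening campaign, cut at about 16% in these data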;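 also: IDE supplied by intact live HEK cells; FP after avidin binding of uncleaved biotin substrate so inhibition keeps polarization high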
TRPML3 agonist – activates the human TRPML3 channel. Q8TDD5. HEK293 TRPML3-YFP, Fluo-8 calcium fluorescence; 100% = the carbachol control signal. activation, % at 3 µM. hit rate 0.29% among 220,000. AID 1448;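 active = activation above its plate's cutoff, the mean activation of the plate's test wells plus 3 SD, cut at about 12% in these data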
Target sequence (Q8TDD5 whole entry, looked up): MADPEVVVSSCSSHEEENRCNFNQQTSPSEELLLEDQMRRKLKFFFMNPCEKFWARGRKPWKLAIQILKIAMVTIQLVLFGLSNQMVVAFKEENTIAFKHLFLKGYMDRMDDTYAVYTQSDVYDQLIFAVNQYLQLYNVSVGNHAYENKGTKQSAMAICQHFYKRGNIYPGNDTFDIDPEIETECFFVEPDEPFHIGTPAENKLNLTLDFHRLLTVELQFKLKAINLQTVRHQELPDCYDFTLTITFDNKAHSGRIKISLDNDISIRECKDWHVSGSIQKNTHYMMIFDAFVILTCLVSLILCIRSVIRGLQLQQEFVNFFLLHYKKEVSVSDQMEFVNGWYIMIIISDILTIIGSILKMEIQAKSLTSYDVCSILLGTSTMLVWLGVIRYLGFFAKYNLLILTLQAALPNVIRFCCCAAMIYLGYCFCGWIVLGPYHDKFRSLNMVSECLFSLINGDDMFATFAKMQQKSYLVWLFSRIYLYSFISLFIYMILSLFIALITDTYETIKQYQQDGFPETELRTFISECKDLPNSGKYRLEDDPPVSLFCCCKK
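Material: TRPML3-YFP stable HEK293 cells | Dosing: One concentration, 3 µM nominal, 0.3% DMSO | Timing: 125 s total fluorescence read per well | Technique: Fluo-8 calcium dye fluorescence, ex 470-495, em 515-575 nm | Measure: Percent activation from peak-to-basal fluorescence ratio, scaled between DMSO and carbachol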
TRPN1 ag – zebrafish TRPN1 (NompC) channel agonism; AID 1424; activation, % at 3 µM; hit rate 0.18% among 220,000; HEK293 zebrafish TRPN1-YFP, Fluo-8 calcium fluorescence; 100% = response to 87 µM carbachol;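 active = activation above its plate's cutoff, the mean activation of test wells on that plate plus 3 SD, cut at about 19% in these data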
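Control set: carbachol 87 µM as high control, DMSO as low control; system: HEK293 stable line with zebrafish TRPN1-YFP; read-out: % activation versus carbachol response; detection: intracellular calcium fluorescence with Fluo-8; doses: single test compound dose, 3 µM nominal, 0.3% DMSO; schedule: dye 1 h 37 °C plus 30 min RT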
IDE act – activators of human insulin-degrading enzyme in cells; P14735; HEK cells, FAbeta-B cleavage, fluorescence polarization; 0% vehicle, 100% cell-free pure enzyme wells; activation, % at 5.96 µM; hit rate 0.073% among 340,000;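 active = activation above the mean of all tested compounds plus 3 SD, set per screening campaign, cut at about 17% in these data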
IDE cell inh cf – confirmation of human insulin-degrading enzyme inhibitors in cells; AID 435028; hit rate 51% among 1,200; shares compounds with IDE inh; inhibition, % at 5.59 µM; HEK cells, FAbetaB cleavage, fluorescence polarization;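 active = mean inhibition across triplicate wells above the cutoff set by the earlier primary insulin-degrading enzyme screen, cut at about 16% in these data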
HEK293 tox – HEK cell cytotoxicity, counter-screen for IDE inhibitors; shares compounds with IDE inh; HEK293 cytotoxicity, ATP luminescence; inhibition, % at 5.59 µM; hit rate 28% among 1,200; in the data active = inhibition above about 22%
Of the large screens only hits and unclear results are named; the others gave an inactive call (follow-up assays come after a bar, where shown).

CCOC(=O)CC1C(=O)NCCN1C(=O)c1ccc(C)cc1 (configuration not stated)	none (no result: TRPML3 agonist, TRPN1 ag)
Cc1ccc(C(C(=O)NCC2CCCO2)N(Cc2ccccc2)C(=O)c2ccc(-c3ccccc3)[nH]2)o1 (configuration not stated)	IDE inh 21 | IDE cell inh cf inactive | HEK293 tox inactive
C=CCn1c(COc2cccc(C)c2C)nnc1SCC(=O)N1CCN(c2ccccc2)CC1	IDE inh 27 | IDE cell inh cf inactive | HEK293 tox 38
Cc1ccc(-c2c(C(=O)N/N=C/c3cccc(Cl)c3)nnn2-c2nonc2N)cc1	IDE inh 53 (no result: TRPML3 agonist, TRPN1 ag) | IDE cell inh cf 45 | HEK293 tox inactive
O=C(CSc1nc2[nH]ncc2c(=O)n1-c1ccccc1Cl)N1CCCC1	IDE inh 18.5 | IDE cell inh cf inactive | HEK293 tox inactive
C/C(CC(=O)Nc1ccc(N(C)C)cc1)=N\NC(=O)c1ccc(Cl)cc1	none (no result: TRPML3 agonist, TRPN1 ag)
O=C1N/C(=N\S(=O)(=O)c2ccccc2)S/C1=C\c1cc([N+](=O)[O-])ccc1O	IDE inh 50 (no result: TRPML3 agonist, TRPN1 ag) | IDE cell inh cf 70 | HEK293 tox inactive
O=c1[nH]c(Nc2ccccc2)cc2ccccc12	IDE inh 19 | IDE cell inh cf inactive | HEK293 tox inactive
COc1ccccc1CN1CCN(S(=O)(=O)c2ccc(C)cc2)CC1	none (no result: TRPML3 agonist, TRPN1 ag)
CNCCNC[C@H](Cc1cccc2ccccc12)NCCc1ccccc1	none (no result: TRPML3 agonist, TRPN1 ag)
COC(=O)c1ccc(NC(=O)COC(=O)COc2cccc3c2OC(C)(C)C3)cc1	none (no result: TRPML3 agonist, TRPN1 ag)
C=CCn1c(=O)/c(=C/c2ccc(Cl)cc2)s/c1=C(/C#N)c1nnc2n1CCCCC2	none
S=C(NCCCN1CCOCC1)N1CCN(c2nc(-c3ccccc3)cs2)CC1	IDE inh 22.7 | IDE cell inh cf inactive | HEK293 tox 26.9
COc1cc(/C=C(\C#N)c2nc3ccccc3[nH]2)cc(OC)c1O	IDE inh 92, TRPN1 ag 22 | IDE cell inh cf 26 | HEK293 tox inactive
CC(=O)c1ccc(NC(=O)C(C)OC(=O)c2ccc(NS(=O)(=O)c3ccc(F)c(F)c3)cc2)cc1 (configuration not stated)	none
S=C(NCC1CCCO1)N1CCN(c2nc(-c3ccc(Cl)cc3)cs2)CC1 (configuration not stated)	IDE inh 20.6 | IDE cell inh cf inactive | HEK293 tox 54.4
CC(=O)Nc1cccc(C(=O)N/N=C/c2cccnc2)c1	none
O=C(CSc1nnc2ccccn12)Nc1ccccc1C(=O)O	none
CCOc1ccc(/C=C2/SC(=O)NC2=S)cc1	IDE inh 33, TRPML3 agonist 14, TRPN1 ag 34 | IDE cell inh cf inactive | HEK293 tox inactive
COc1cc(/C=C(/C#N)c2nc3ccccc3[nH]2)ccc1OC(=O)c1ccco1	IDE inh 67 | IDE cell inh cf 142 | HEK293 tox inactive
Cn1c(N)c(C(=O)COC(=O)CSc2ccccc2)c(=O)n(C)c1=O	none
CC(C)NC(=O)NC(=O)COC(=O)/C=C/c1ccccc1[N+](=O)[O-]	none
Cc1ccc(S(=O)(=O)N(Cc2cc3cccc(C)c3[nH]c2=O)c2ccccc2)cc1	none
COCCN1CC(=O)N2C(c3cccc(OC)c3)c3[nH]c4ccccc4c3C[C@H]2C1=O (some centres not stated)	none (no result: TRPML3 agonist, TRPN1 ag)
C=CCn1cc(/C=C/c2cc[n+](C)cc2)c2ccccc21	IDE inh 22 (no result: TRPML3 agonist, TRPN1 ag) | IDE cell inh cf 67 | HEK293 tox 85
C=CCn1c(=O)/c(=C/c2ccc(O)cc2)s/c1=C(/C#N)c1nnc2n1CCCCC2	IDE inh 102.3 | IDE cell inh cf 88.4 | HEK293 tox inactive
O=C(N/N=C/c1cccc(O)c1)c1ccc(COc2ccc3c(c2)CCC3)o1	IDE inh 18 | IDE cell inh cf inactive | HEK293 tox inactive
CCn1cc(/C=C/c2cc[n+](C)cc2)c2ccccc21	IDE inh 52 (no result: TRPML3 agonist, TRPN1 ag) | IDE cell inh cf 83 | HEK293 tox 79
CCOc1ccc(CN2CCN(Cc3cc4ccccc4[nH]3)CC2CCO)cc1 (configuration not stated)	none (no result: IDE inh)
CCN(CC)c1ccc(/C=C2\CCC(/C=N/NC(=O)c3ccc(=O)n(C)c3)=C2N2CCOCC2)cc1	IDE inh 25 | IDE cell inh cf 57 | HEK293 tox inactive
CSc1nc(Sc2ccccc2Cl)c2ccccc2n1	none
Cc1sc2ccc3sccc3c2[n+]1C	IDE inh 20.5 | IDE cell inh cf inactive | HEK293 tox inactive
O=C(C1=C[C@H](c2coc3ccccc3c2=O)C[C@H](OCCCCO)O1)N1CCN(Cc2ccc3c(c2)OCO3)CC1	IDE inh 17 | IDE cell inh cf inactive | HEK293 tox inactive
Cc1ccc(S(=O)(=O)N2CCOCC2)cc1NC(=O)COC(=O)CNC(=O)c1ccc(Oc2ccccc2)cc1	IDE inh 17 | IDE cell inh cf inactive | HEK293 tox inactive
COc1ccc(OC)c(/C=C2\NC(=O)NC2=O)c1	none (no result: TRPML3 agonist, TRPN1 ag)
NNC(=O)c1ccc(COc2ccc3c(c2)CCC3)o1	none
O=[N+]([O-])c1ccc(S(=O)(=O)Nc2ccncc2)cc1	none (no result: TRPML3 agonist, TRPN1 ag)
COc1ccccc1NC(=O)c1ccc(NC(=O)COC(=O)C2CC2C)cc1 (configuration not stated)	IDE inh 19 | IDE cell inh cf inactive | HEK293 tox inactive
O=C(NN=C1CCCC1)c1sc2ccccc2c1Cl	none
COc1cccc(C(=O)Nc2nc(-c3ccncc3)cs2)c1	IDE inh 26.4 | IDE cell inh cf inactive | HEK293 tox inactive
CC(CC(=O)O)CC(=O)N1CCN(S(=O)(=O)c2cccs2)CC1 (configuration not stated)	IDE inh 20.2 (no result: TRPML3 agonist, TRPN1 ag) | IDE cell inh cf inactive | HEK293 tox inactive
Cc1cccc(N(CC(O)CON=C2c3ccccc3-c3ccccc32)S(C)(=O)=O)c1 (configuration not stated)	none
CCN(CC)c1ccc2cc(NC(=O)CCC(=O)O)c(=O)oc2c1	none
COc1cc(N2CCCC2)c(OC)cc1/C=C1/NC(=S)NC1=O	IDE inh 118, TRPML3 agonist 17, TRPN1 ag 60 | IDE cell inh cf 150 | HEK293 tox inactive
Cc1ccc(NC(=O)CC2=NC(=O)C(CC(=O)Nc3ccccc3C)S2)cc1 (configuration not stated)	none
O=C1N/C(=N\S(=O)(=O)Cc2ccccc2)S/C1=C/c1cc([N+](=O)[O-])ccc1O	IDE inh 40, TRPML3 agonist 31, TRPN1 ag 64 | IDE cell inh cf 75 | HEK293 tox inactive
COc1ccccc1NC(=O)c1ccc(NC(=O)COC(=O)C2CCCO2)cc1 (configuration not stated)	none (no result: IDE inh)
O=c1oc2cc(O)ccc2cc1-c1nc2c(s1)CCc1ccccc1-2	IDE inh 128, TRPN1 ag 25, IDE act 31 | IDE cell inh cf 26 | HEK293 tox inactive

Screens from PubChem.
